The results in this text go back to ChEMBL document CHEMBL1156265, “Furo[2,3-b]pyridine-based cannabinoid-1 receptor inverse agonists: synthesis and biological evaluation. Part 1” (Bioorg Med Chem Lett, 2010).

Each structure is given as a SMILES string. Some results are limits rather than exact numbers.

In one data set the target is Cannabinoid receptor 1 (Homo sapiens, UniProt P21554). As to the kind of experiment: Inhibition of human CB1 receptor.
A further data set deals with Cannabinoid receptor 2 (Homo sapiens, UniProt P34972). As to the kind of experiment: Inhibition of human CB2 receptor.
Cannabinoid receptor 2, sequence (P34972 whole entry): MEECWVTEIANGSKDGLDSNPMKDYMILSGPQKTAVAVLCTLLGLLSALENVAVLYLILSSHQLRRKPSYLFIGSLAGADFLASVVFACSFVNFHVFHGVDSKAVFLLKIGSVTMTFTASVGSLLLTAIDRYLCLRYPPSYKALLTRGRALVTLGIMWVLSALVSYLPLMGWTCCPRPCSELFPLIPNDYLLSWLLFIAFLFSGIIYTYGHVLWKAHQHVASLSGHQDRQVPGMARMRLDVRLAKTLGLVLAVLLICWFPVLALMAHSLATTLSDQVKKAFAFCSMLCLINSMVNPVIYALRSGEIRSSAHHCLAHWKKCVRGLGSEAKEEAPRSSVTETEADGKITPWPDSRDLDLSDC
The nature of data set [1]: Half life in rat at 3 mg/kg. It counts as ADME, organism-based. Details: dose 3 mg/kg. The settings on record: in vivo.
For data set [2], the system named is Rattus norvegicus. As to the kind of experiment: Suppression of food intake in DIO rat at 3 mg/kg relative to control. In kind it is functional.
Data set [3] deals with Rattus norvegicus. As to the kind of experiment: Reduction of body weight in DIO rat assessed as weight change at 1 mg/kg, po after 18 hrs. It counts as functional. The gist of the method: (§1)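 Acute study in diet-induced obese rats. A single oral dose was given and rats were monitored for 18 h. Food intake suppression and body weight change were measured relative to vehicle-treated controls.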

Data set [4] concerns Rattus norvegicus. As to the kind of experiment: Suppression of food intake in DIO rat at 1 mg/kg, po relative to control. In kind it is functional. Summed up: as §1
Data set [5] in a line: Bioavailability in rat. It counts as ADME, organism-based. The settings on record: in vivo.
Data set [6] in a line: Half life in rat. It counts as ADME, organism-based. The settings on record: in vivo.
Data set [7] can be described thus: Plasma clearance in rat. In kind it is ADME, organism-based.
The nature of data set [8]: Ratio of drug level in brain to plasma in rat at 1 mg/kg, iv after 4 hrs. It counts as ADME, organism-based. Also noted: dose 1 mg/kg, route intravenous.
Data set [9] is described as follows: Drug level in rat brain at 1 mg/kg, iv after 4 hrs. It counts as ADME, organism-based. Details: dose 1 mg/kg, route intravenous. The settings on record: read-out: Drug uptake.
Data set [10] can be described thus: Drug level in rat plasma at 1 mg/kg, iv after 4 hrs. It counts as ADME, organism-based. Also noted: dose 1 mg/kg, route intravenous. The note with it: read-out: Drug uptake.
Data set [11] can be described thus: Bioavailability in dog. In kind it is ADME, organism-based, Canis lupus familiaris. The settings on record: in vivo. Summed up:
(§2)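 PK in dog and rhesus macaque. Bioavailability, plasma clearance (mL/min/kg) and terminal half-life derived from plasma drug levels.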

Data set [12] in a line: Half life in dog. The note with it: in vivo. In kind it is ADME, organism-based, Canis lupus familiaris. Summed up:
as §2

Data set [13] in a line: Plasma clearance in dog. It counts as ADME, organism-based, Canis lupus familiaris. The gist of the method:
as §2

The test system of data set [14] is Rattus norvegicus. As to the kind of experiment: Reduction of body weight in rat at 1 mg/kg, po after 13 days relative to control. It counts as functional. Details: scale not given: the % may be the effect or the level left. The gist of the method:
(§3)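 Chronic study in diet-induced obese rats with daily oral dosing at 1 mg/kg (for some compounds 0.1 and 0.3 mg/kg as well). Body weight change and cumulative food intake suppression were measured relative to vehicle. The 14-day study ended 18 h after the day-14 dose; one study ended on day 13.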

Data set [15] in a line: Lipophilicity, log D of the compound. The settings on record: HPLC, pH 7.3. It counts as physicochemical.
The test system of data set [16] is Rattus norvegicus. As to the kind of experiment: Reduction of body weight in DIO rat assessed as weight change at 1 mg/kg, po daily measured 18 hrs post dose on day 14. It counts as functional. Summed up: as §3
The subject of data set [17] is Rattus norvegicus. As to the kind of experiment: Suppression of food intake in DIO rat at 1 mg/kg, po measured 18 hrs post dose on day 14 relative to control.
Data set [18] can be described thus: Stability in phosphate buffer exposed to air assessed as degradation at pH 7.4 after 40 hrs. It counts as physicochemical. The note with it: read-out: Activity. Summed up: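 The compound was held in aqueous pH 7.4 phosphate buffer exposed to air for 40 h. The read-out was percent of material degraded to other products.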
Data set [19] can be described thus: Metabolic stability in rat bile assessed as total recovery at 2 mg/kg, iv after 5 days. Details: dose 2 mg/kg, route intravenous. The note with it: in vivo, 120 h. It counts as ADME, organism-based. Summed up:
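Radioactivity was collected in bile and urine for 120 h and expressed as percent of dose recovered.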

A short description of data set [20]: Metabolic stability in human liver microsomes assessed as compound remaining after 60 mins. In kind it is ADME, Microsome. The settings on record: read-out: Activity. Summed up:
(§4)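 Liver microsomes (monkey, human, rat, dog) were incubated with compound for 60 min. The read-out was percent parent remaining over the incubation time course.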
A general note: Liver microsomes are a subcellular fraction often used to study metabolism.

The nature of data set [21]: Metabolic stability in monkey liver microsomes assessed as compound remaining after 60 mins. In kind it is ADME, Macaca fascicularis, Microsome. The settings on record: cynomolgus monkey, read-out: Activity. The gist of the method: as §4
Data set [22] is described as follows: Bioavailability in rhesus monkey. The note with it: in vivo. In kind it is ADME, organism-based, Macaca mulatta. Summed up: as §2
A short description of data set [23]: Half life in rhesus monkey. It counts as ADME, organism-based, Macaca mulatta. The note with it: in vivo. The gist of the method:
as §2

Data set [24] is described as follows: Plasma clearance in rhesus monkey. In kind it is ADME, organism-based, Macaca mulatta. Summed up: as §2

Cannabinoid receptor 1, sequence (P21554 whole entry): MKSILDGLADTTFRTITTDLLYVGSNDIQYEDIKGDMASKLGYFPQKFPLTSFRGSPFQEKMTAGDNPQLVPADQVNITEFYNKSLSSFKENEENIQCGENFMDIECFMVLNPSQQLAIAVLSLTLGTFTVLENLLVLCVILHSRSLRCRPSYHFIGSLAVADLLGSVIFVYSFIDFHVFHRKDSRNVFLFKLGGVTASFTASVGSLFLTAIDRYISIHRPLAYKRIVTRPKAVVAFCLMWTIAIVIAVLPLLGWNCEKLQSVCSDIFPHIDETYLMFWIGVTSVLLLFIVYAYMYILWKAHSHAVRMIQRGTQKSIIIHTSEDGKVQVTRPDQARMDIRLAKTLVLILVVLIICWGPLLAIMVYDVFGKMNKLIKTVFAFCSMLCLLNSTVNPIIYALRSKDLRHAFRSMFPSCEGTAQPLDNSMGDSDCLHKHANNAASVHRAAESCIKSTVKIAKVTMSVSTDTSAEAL

As to `CCC(=O)c1oc2nc(-c3ccc(Cl)cc3Cl)c(-c3ccc(Cl)cc3)cc2c1N`, the half-inhibitory concentration (IC50) (as a rule, the concentration at which inhibition is half-maximal) at Cannabinoid receptor 1 worked out at 17 nM; at Cannabinoid receptor 2, 360 nM.

In the case of `Nc1c(C(=O)c2ccccc2)oc2nc(-c3ccc(Cl)cc3Cl)c(-c3ccc(Cl)cc3)cc12`, the results for the IC50 on Cannabinoid receptor 1 and against Cannabinoid receptor 2 were 3.5 nM and 440 nM, respectively.

In the case of `CC(=O)Nc1c(C(C)=O)c(=O)n(C)c2nc(-c3ccc(Cl)cc3Cl)c(-c3ccc(Cl)cc3)cc12` [NAPHTHYRIDINONE], in data set [1], the half-life (usually how long it takes for the measured level to halve) was above 480 min. In addition, in the data set with Rattus norvegicus [2], the Activity is given as -68%.

With `CC(C)C(=O)c1oc2nc(-c3ccc(Cl)cc3Cl)c(-c3ccc(Cl)cc3)cc2c1N`, the IC50 at Cannabinoid receptor 1 turned out to be 1.9 nM; against Cannabinoid receptor 2 it was 640 nM.

With `CC(C)(C)C(=O)c1oc2nc(-c3ccccc3Cl)c(-c3ccc(Cl)cc3)cc2c1N`, the Activity was -4 g with Rattus norvegicus [3] and 33% with Rattus norvegicus [4]. For the same compound, the results for the IC50 against Cannabinoid receptor 1 and at Cannabinoid receptor 2 were 4.3 nM and 1900 nM, respectively. In addition, the bioavailability (commonly the share of a dose that reaches the circulation, judged against a reference dose that is usually intravenous) in data set [5] amounted to 100%. Also, the half-life in [6] is 168 min. Moreover, the clearance (as a rule, the volume of plasma or blood freed of the substance per unit of time) in [7] is 22 mL/min/kg. For the same compound, in data set [8], the Kp (commonly tissue or fluid exposure divided by exposure in the circulation) at 4 h worked out at 2.3. Moreover, the concentration at 4 h is 290 nM in [9] and 130 nM in [10].

Regarding `CC(C)C(=O)c1oc2nc(-c3ccccc3Cl)c(-c3ccc(Cl)cc3)cc2c1N`, the IC50 was 1.7 nM at Cannabinoid receptor 1 and 1300 nM against Cannabinoid receptor 2.

On to `CC(C)C(=O)c1oc2nc(-c3ccccc3Cl)c(-c3ccc(Cl)cc3)cc2c1NC(=O)CO`, for which the Activity in the data set on Rattus norvegicus [3] was -7 g; in the data set with Rattus norvegicus [4], 37%. Also, the IC50 is 0.4 nM at Cannabinoid receptor 1 and 5100 nM against Cannabinoid receptor 2. Moreover, the bioavailability turned out to be 38% in [5] and 31% in data set [11]. Also, the results for the half-life in [6] and in data set [12] were 198 min and 3120 min, respectively. Besides, the clearance in data set [7] was 20 mL/min/kg; in [13], 4.9 mL/min/kg. In addition, the Kp at 4 h in [8] came out at 0.94. Besides, the figures for the concentration at 4 h in data set [9] and in data set [10] were 150 nM and 160 nM, respectively.

For the compound `CC(C)(C)C(=O)c1oc2nc(-c3ccccc3Cl)c(-c3ccc(Cl)cc3)cc2c1NC(=O)CO`, the Activity in the data set with Rattus norvegicus [14] is reported as 6%; in the data set on Rattus norvegicus [3], -6 g; with Rattus norvegicus [4], 24%; in the data set on Rattus norvegicus [16] it was -19 g; with Rattus norvegicus [17], 19%. The logD – broadly, lipophilicity at a set pH, counting ionised and neutral species – in [15] was determined as 6. For the same compound, the IC50 against Cannabinoid receptor 1 came out at 1.2 nM; against Cannabinoid receptor 2 it was 3400 nM. Further, the results for the bioavailability in data set [5] and in [11] were 32% and 42%, respectively. Moreover, the half-life is 210 min in data set [6] and 660 min in data set [12]. The clearance in [7] came to 10 mL/min/kg; in data set [13], 3 mL/min/kg. For the same compound, in data set [8], the Kp at 4 h was 1.8. In addition, the concentration at 4 h in data set [9] was 86 nM; in data set [10], 49 nM.

For `CCC(=O)c1oc2nc(-c3ccccc3Cl)c(-c3ccc(Cl)cc3)cc2c1N`, the IC50 was 13 nM against Cannabinoid receptor 1 and 1000 nM on Cannabinoid receptor 2.

With `CNCC(=O)Nc1c(C(=O)C(C)(C)C)oc2nc(-c3ccccc3Cl)c(-c3ccc(Cl)cc3)cc12`, the IC50 against Cannabinoid receptor 1 came to 1.2 nM; against Cannabinoid receptor 2, 3300 nM.

As to `CC(=O)Nc1c(C(=O)C(C)(C)C)oc2nc(-c3ccccc3Cl)c(-c3ccc(Cl)cc3)cc12`, the IC50 against Cannabinoid receptor 1 is 0.58 nM; against Cannabinoid receptor 2, above 2000 nM.

With `CN(C)C(=O)Nc1c(C(=O)C(C)(C)C)oc2nc(-c3ccccc3Cl)c(-c3ccc(Cl)cc3)cc12`, the values for the concentration for half-maximal inhibition (IC50) at Cannabinoid receptor 1 and on Cannabinoid receptor 2 were 0.39 nM and 1970 nM, respectively.

With `CC(C)(O)C(=O)c1oc2nc(-c3ccccc3Cl)c(-c3ccc(Cl)cc3)cc2c1N`, the results for the IC50 against Cannabinoid receptor 1 and against Cannabinoid receptor 2 were 20 nM and 2100 nM, respectively.

Regarding `CC(=O)c1oc2nc(-c3ccc(Cl)cc3Cl)c(-c3ccc(Cl)cc3)cc2c1N`, the figures for the IC50 on Cannabinoid receptor 1 and against Cannabinoid receptor 2 were 56 nM and 1000 nM, respectively.

For the compound `CC(C)(C)C(=O)c1oc2nc(-c3ccc(Cl)cc3Cl)c(-c3ccc(Cl)cc3)cc2c1N`, the Activity is 5.3% with Rattus norvegicus [14]; 41% in [19]; -5 g in the data set on Rattus norvegicus [3]; 53% in the data set with Rattus norvegicus [4]; -3 g in the data set on Rattus norvegicus [16]; 19% with Rattus norvegicus [17]. Also, in data set [18], the degraded at 40 h came out at 40%. In data set [15], the pH-dependent lipophilicity (logD) came out at 6.7. Moreover, the IC50 against Cannabinoid receptor 1 was 5.5 nM; against Cannabinoid receptor 2 it was 440 nM. The values for the remaining at 1 h in data set [20] and in data set [21] were 100% and 25%, respectively. The bioavailability in data set [5] worked out at 59%; in data set [11], 63%; in data set [22] it was 11%. For the same compound, the figures for the half-life in [6], in data set [12] and in [23] were 252 min, 474 min and 144 min, respectively. Further, the clearance is 5.6 mL/min/kg in data set [7], 7.3 mL/min/kg in data set [13] and 29 mL/min/kg in [24]. Further, the Kp at 4 h in [8] came out at 1. The concentration at 4 h in [9] and in data set [10] was 220 nM in each case.
